Assays:
Assay type in all cases: functional
UACC-62 = experiment: Cytotoxicity against human UACC62 cells assessed as cell growth at 10^-7 M after 48 hrs by SRB assay; settings: UACC-62, 48 h, read-out: Activity
EKVX [1] = experiment: Cytotoxicity against human EKVX cells assessed as cell growth at 10^-6 M after 48 hrs by SRB assay; settings: read-out: Activity
Procedure, shortened: (§1)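 NCI-60 screen: lines kept in RPMI 1640 with 5% FBS, seeded at 5000–40,000 cells/well by doubling time, preincubated 24 h at 37 °C in 5% CO2. Time-zero plates TCA-fixed at drug addition. DMSO stocks diluted in medium, 48 h exposure. Fixation in cold TCA (final 10% adherent, 16% suspension), 0.4% SRB stain, solubilised in 10 mM Tris base, A515. Percent growth computed against control and time-zero.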

NCI-H522 = experiment: Cytotoxicity against human NCI-H522 cells assessed as cell growth at 10^-6 M after 48 hrs by SRB assay; settings: NCI-H522, 48 h, read-out: Activity
SW-620 [2] = experiment: Growth inhibition of human SW620 cells after 48 hrs by SRB assay; settings: SW-620, 48 h; for CC50: read-out: LC50 (the source's name)
Procedure, shortened: (§2)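 Adherent NCI-60 lines grown in RPMI 1640 with 5% FBS, seeded at 5000–40,000 cells/well, and preincubated 24 h at 37 °C, 5% CO2. Compound, stocked in DMSO, given either once at 10^-5 M or at five 10-fold dilutions for 48 h. Cells fixed with cold TCA (final 10%), stained with 0.4% SRB, and read at 515 nm. GI50 taken as 50% reduction in net protein increase versus time-zero and control plates.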

SN12C = experiment: Growth inhibition of human SN12C cells after 48 hrs by SRB assay; settings: for CC50: read-out: LC50 (the source's name); procedure, shortened: as §2
SK-OV-3 = experiment: Cytotoxicity against human SKOV3 cells assessed as cell growth at 10^-7 M after 48 hrs by SRB assay; settings: SK-OV-3, 48 h, read-out: Activity
[3] = Cytotoxicity against human Hs 578T cells assessed as cell growth at 10^-4 M after 48 hrs by SRB assay; settings: read-out: Activity
Procedure, shortened: (§3)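 NCI-60 five-dose screen. Cells were grown in RPMI 1640 with 5% FBS and seeded at 5000–40,000 cells/well according to doubling time. They were pre-incubated 24 h at 37 °C in 5% CO₂, and time-zero (Tz) plates were TCA-fixed at drug addition. Five 10-fold dilutions of DMSO stock were applied for 48 h. Read-out was SRB staining, 515 nm absorbance, with percent growth calculated versus Tz and untreated control.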

HCT-116 = experiment: Cytotoxicity against human HCT116 cells assessed as cell growth at 10^-8 M after 48 hrs by SRB assay; settings: HCT-116, 48 h, read-out: Activity; procedure, shortened: as §3
A549 = experiment: Cytotoxicity against human A549 cells assessed as cell growth at 10^-6 M after 48 hrs by SRB assay; settings: A549, 48 h, read-out: Activity; procedure, shortened: as §1
SR = experiment: Cytotoxicity against human SR cells assessed as cell growth at 10^-7 M after 48 hrs by SRB assay; settings: read-out: Activity
SNB-19 [4] = experiment: Cytotoxicity against human SNB19 cells assessed as cell growth at 10^-7 M after 48 hrs by SRB assay; settings: SNB-19, 48 h, read-out: Activity
BT-549 = experiment: Cytotoxicity against human BT549 cells assessed as cell growth at 10^-5 M after 48 hrs by SRB assay; settings: BT-549, 48 h, read-out: Activity; procedure, shortened: as §1
PC-3 = experiment: Cytotoxicity against human PC3 cells assessed as cell growth at 10^-7 M after 48 hrs by SRB assay; settings: PC-3, 48 h, read-out: Activity
SK-MEL-2 = experiment: Cytotoxicity against human SK-MEL-2 cells assessed as cell growth at 10^-6 M after 48 hrs by SRB assay; settings: SK-MEL-2, 48 h, read-out: Activity
LOX IMVI [5] = experiment: Cytotoxicity against human LOXIMVI cells assessed as cell growth at 10^-5 M after 48 hrs by SRB assay; settings: read-out: Activity
M14 = experiment: Cytotoxicity against human M14 cells assessed as cell growth at 10^-7 M after 48 hrs by SRB assay; settings: M14, 48 h, read-out: Activity
HOP-92 = experiment: Cytotoxicity against human HOP92 cells assessed as cell growth at 10^-7 M after 48 hrs by SRB assay; settings: HOP-92, 48 h, read-out: Activity; procedure, shortened: as §3
SNB-19 [6] = experiment: Cytotoxicity against human SNB19 cells assessed as cell growth at 10^-8 M after 48 hrs by SRB assay; settings: SNB-19, 48 h, read-out: Activity
CCRF-CEM [7] = experiment: Cytotoxicity against human CCRF-CEM cells assessed as cell growth at 10^-8 M after 48 hrs by SRB assay; settings: read-out: Activity; procedure, shortened: as §1
SW-620 [8] = experiment: Cytotoxicity against human SW620 cells assessed as cell growth at 10^-5 M after 48 hrs by SRB assay; settings: SW-620, 48 h, read-out: Activity
TK-10 = experiment: Cytotoxicity against human TK10 cells assessed as cell growth at 10^-4 M after 48 hrs by SRB assay; settings: TK-10, 48 h, read-out: Activity
COLO = experiment: Cytotoxicity against human COLO […] cells assessed as cell growth at 10^-7 M after 48 hrs by SRB assay; settings: read-out: Activity; procedure, shortened: as §1
HOP-62 = experiment: Cytotoxicity against human HOP62 cells assessed as cell growth at 10^-4 M after 48 hrs by SRB assay; settings: HOP-62, 48 h, read-out: Activity; procedure, shortened: as §3
SF-268 = experiment: Cytotoxicity against human SF268 cells assessed as cell growth at 10^-4 M after 48 hrs by SRB assay; settings: SF-268, 48 h, read-out: Activity
UACC-257 = experiment: Cytotoxicity against human UACC257 cells assessed as cell growth at 10^-6 M after 48 hrs by SRB assay; settings: UACC-257, 48 h, read-out: Activity
IGROV-1 = experiment: Cytotoxicity against human IGROV1 cells assessed as cell growth at 10^-5 M after 48 hrs by SRB assay; settings: IGROV-1, 48 h, read-out: Activity; procedure, shortened: as §3
SNB-19 [9] = experiment: Cytotoxicity against human SNB19 cells assessed as cell growth at 10^-4 M after 48 hrs by SRB assay; settings: SNB-19, 48 h, read-out: Activity
EKVX [10] = experiment: Cytotoxicity against human EKVX cells assessed as cell growth at 10^-7 M after 48 hrs by SRB assay; settings: read-out: Activity; procedure, shortened: as §1
MDA-MB-231 = experiment: Growth inhibition of human MDA-MB-231 cells after 48 hrs by SRB assay; settings: MDA-MB-231, 48 h; procedure, shortened: as §2
CCRF-CEM [11] = experiment: Cytotoxicity against human CCRF-CEM cells assessed as cell growth at 10^-5 M after 48 hrs by SRB assay; settings: read-out: Activity; procedure, shortened: as §1
LOX IMVI [12] = experiment: Cytotoxicity against human LOXIMVI cells assessed as cell growth at 10^-8 M after 48 hrs by SRB assay; settings: read-out: Activity
HL-60 = experiment: Cytotoxicity against human HL60 cells assessed as cell growth at 10^-6 M after 48 hrs by SRB assay; settings: HL-60, 48 h, read-out: Activity; procedure, shortened: as §3

Compound	growth at 0.1 µM (UACC-62)	growth at 1 µM (EKVX [1])	growth at 1 µM (NCI-H522)	GI50 (SW-620 [2])	TGI (SW-620 [2])	CC50 (SW-620 [2])	GI50 (SN12C)	TGI (SN12C)	CC50 (SN12C)	growth at 0.1 µM (SK-OV-3)	growth at 100 µM [3]	growth at 0.01 µM (HCT-116)	growth at 1 µM (A549)	growth at 0.1 µM (SR)	growth at 0.1 µM (SNB-19 [4])	growth at 10 µM (BT-549)	growth at 0.1 µM (PC-3)	growth at 1 µM (SK-MEL-2)	growth at 10 µM (LOX IMVI [5])	growth at 0.1 µM (M14)	further results
COc1ccc(-c2nn3cc(-c4cccc(N)c4)nc3s2)cc1	90%	50%	60%	6.08 µM	76.6 µM	> 100 µM	4.18 µM	> 100 µM	> 100 µM	97%	-10%	99%	95%	102%	90%	24%	81%	79%	26%	101%	growth at 0.1 µM (HOP-92): 53%; growth at 0.01 µM (SNB-19 [6]): 96%; growth at 0.01 µM (CCRF-CEM [7]): 96%; growth at 10 µM (SW-620 [8]): 40%; growth at 100 µM (TK-10): -30%; growth at 0.1 µM (COLO): 101%; growth at 100 µM (HOP-62): -54%; growth at 100 µM (SF-268): -34%; growth at 1 µM (UACC-257): 107%; growth at 10 µM (IGROV-1): 20%; growth at 100 µM (SNB-19 [9]): 7%; growth at 0.1 µM (EKVX [10]): 72%; GI50 (MDA-MB-231): 1.58 µM; LC50 (concentration killing 50% of cells present at time zero) (MDA-MB-231): > 100 µM; TGI (MDA-MB-231): 13.2 µM; growth at 10 µM (CCRF-CEM [11]): 10%; growth at 0.01 µM (LOX IMVI [12]): 94%; growth at 1 µM (HL-60): 60%
COc1ccc(-c2nn3cc(-c4ccc(O)cc4O)nc3s2)cc1	95%	65%	69%	3.96 µM	> 100 µM	> 100 µM	2.58 µM	> 100 µM	> 100 µM	94%	-1%	94%	86%	85%	92%	12%	91%	85%	4%	96%	growth at 0.1 µM (HOP-92): 64%; growth at 0.01 µM (SNB-19 [6]): 93%; growth at 0.01 µM (CCRF-CEM [7]): 98%; growth at 10 µM (SW-620 [8]): 26%; growth at 100 µM (TK-10): -21%; growth at 0.1 µM (COLO): 106%; growth at 100 µM (HOP-62): -22%; growth at 100 µM (SF-268): -8%; growth at 1 µM (UACC-257): 83%; growth at 10 µM (IGROV-1): 9%; growth at 100 µM (SNB-19 [9]): 1%; growth at 0.1 µM (EKVX [10]): 92%; GI50 (MDA-MB-231): 1.37 µM; TGI (MDA-MB-231): 3.57 µM; growth at 10 µM (CCRF-CEM [11]): 40%; growth at 0.01 µM (LOX IMVI [12]): 101%; growth at 1 µM (HL-60): 74%
